Data on 19 molecules can be found in PubChem BioAssay.

The nature of experiment [1]: HUVEC growth inhibition – cell-based, human, primary screen (AID 575;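 active means viability at or below 30% in both replicate assays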;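 further: 100% = median of untreated cell wells with 0.1% DMSO on each plate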). To be noted: HUVEC proliferation, CellTiter-Glo luminescence, 72 h; at 10 µM; stronger effect = lower value. Summed up:
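Assay system: Primary human umbilical vein endothelial cells | Quantity: 1250 cells per well | Medium: Supplemented EBM, 2% fetal bovine serum | Detection: CellTiter-Glo luminescence measuring cellular ATP | Read-out: % viability vs DMSO wells | Plate: Collagen-coated 384-well format | Times: 72 h exposure, 37 °C, 5% CO2, 30 min RT equilibration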

A short description of experiment [2]: growth inhibitors of H69AR lung tumor, primary screen, human, duplicate replicates (AID 580).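 Further: 100% = mean luminescence of untreated wells and 0% = no signal.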 To be noted: H69AR lung tumor cells viability, ATP luminescence, 72 h; at 10 µM; stronger effect = lower value.
The nature of experiment [3]: reversal of MRP1-mediated doxorubicin resistance, pilot screen, H69AR cells, doxorubicin co-treatment (AID 601;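 active means viability loss from added drug above about 55%, and viability with drug at most 40%, in both replicates, limit read from the data, passing the limit was not always enough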). Particulars: CellTiter-Glo, 72 h, at 10 µM; for differential viability (reversal): stronger effect = higher value.
The nature of experiment [4]: 384-well plate pilot, post-Golgi transport modulator project, inhibition of yeast transport mutant growth (AID 636; in the data active means inhibition above about 31%). Particulars: absorbance 615 nm, about 18 h, stronger effect = higher value.
Experiment [5] can be described thus: growth suppression of yeast trafficking mutant, preliminary HTS, modulators of trafficking downstream of Golgi apparatus project, 1536-format plate, OD 615 nm (AID 637; in the data active means inhibition above about 30%). To be noted: yeast transport mutant growth, absorbance 615 nm, 18 h; stronger effect = higher value.
Setting [6] is: H69AR cells + 2 uM doxorubicin, measured here: viability with 2 uM doxorubicin, stronger effect = lower value.
The mark [7] stands for this setting: H69AR cells, compound alone cytotoxicity.

Each structure is given as a SMILES string. The source made the active and inactive calls.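 How the source made its calls, unless noted: active means viability at or under a set limit in both replicates, limit being median viability minus 3 SD (cut at about 48% in these data, passing the limit was not always enough); inconclusive means at or under the limit in just one replicate; inactive means at or above the limit in both replicates.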

In the case of `CCOc1ccc(OCC)c(NC(=O)C2CCN(c3ncccn3)CC2)c1`, the viability in experiment [1] was 105% (inactive); in experiment [2], 86.1% (inactive); in experiment [3] (setting [6]), 98.5%; in experiment [3] (setting [7]) it was 86.1%. Further, in experiment [3] (H69AR cells + 2 uM doxorubicin), the differential viability (reversal) is -12.5% (inactive). Also, the inhibition is -3.47% (inactive) in experiment [4] and -2.06% (inactive) in experiment [5].

For `Cc1nc(C)c(C(=O)C2=C(O)C(=O)N(CCCn3ccnc3)C2c2ccccc2)s1` (stereo not drawn), the viability in experiment [1] was 94.5% (inactive); in experiment [2], 95% (inactive); in experiment [3] (setting [6]) it was 94.1%; in experiment [3] (setting [7]), 95%. Moreover, the differential viability (reversal) in experiment [3] (H69AR cells + 2 uM doxorubicin) is 0.995% (inactive). In addition, the results for the inhibition in experiment [4] and in experiment [5] were -0.13% (inactive) and -2.54% (inactive), respectively.

For the molecule `COc1ccc(OC)c(CNC(=O)CCN2C(=O)COc3ccccc32)c1`, the viability is 90.1% (inactive) in experiment [1], 91.8% (inactive) in experiment [2], 88.5% in experiment [3] (setting [6]) and 91.8% in experiment [3] (setting [7]). Further, the differential viability (reversal) in experiment [3] (H69AR cells + 2 uM doxorubicin) is 3.34% (inactive). Besides, the inhibition in experiment [4] was -1.32% (inactive); in experiment [5], -2.06% (inactive).

As to `O=C(O)c1ccccc1S`, the viability in experiment [1] was 84.4% (inactive); in experiment [2], 74.7% (inactive); in experiment [3] (setting [6]) it was 67.8%; in experiment [3] (setting [7]), 74.7%. Besides, the differential viability (reversal) in experiment [3] (H69AR cells + 2 uM doxorubicin) was 6.9% (inactive). The inhibition in experiment [4] is -2.34% (inactive); in experiment [5], 3.5% (inactive).

`CCCC(CCC)n1[nH]c(=O)c2c(C)cc(C)nc21`: the viability in experiment [1] was 108% (inactive); in experiment [2], 104% (inactive); in experiment [3] (setting [6]) it was 103%; in experiment [3] (setting [7]), 104%. Also, the differential viability (reversal) in experiment [3] (H69AR cells + 2 uM doxorubicin) was 1.53% (inactive). The inhibition in experiment [4] was 0.26% (inactive); in experiment [5], -3.17% (inactive).

Take `O=C(NC1CC2CCC1C2)C1COc2ccccc2O1` (stereo not drawn): the viability was 100% (inactive) in experiment [1], 87.9% (inactive) in experiment [2], 83.4% in experiment [3] (setting [6]) and 87.9% in experiment [3] (setting [7]). The differential viability (reversal) in experiment [3] (H69AR cells + 2 uM doxorubicin) was 4.5% (inactive). Besides, the values for the inhibition in experiment [4] and in experiment [5] were -3.55% (inactive) and -2.38% (inactive), respectively.

For the molecule `c1ccc(OCCOc2ncnc3sccc23)cc1`, the viability was 100% (inactive) in experiment [1], 98.7% (inactive) in experiment [2], 91.7% in experiment [3] (setting [6]) and 98.7% in experiment [3] (setting [7]). For the same molecule, in experiment [3] (H69AR cells + 2 uM doxorubicin), the differential viability (reversal) was 7% (inactive). Also, the inhibition in experiment [4] is -0.26% (inactive); in experiment [5], -1.75% (inactive).

With `Cc1ccc(-c2[nH]nc3c2C(c2ccoc2)C(C#N)=C(N)O3)cc1C` (stereo not drawn), the viability in experiment [1] was 90.2% (inactive); in experiment [2], 86.7% (inactive); in experiment [3] (setting [6]) it was 86%; in experiment [3] (setting [7]) it was 86.7%. In addition, the differential viability (reversal) in experiment [3] (H69AR cells + 2 uM doxorubicin) was 0.74% (inactive). In addition, the inhibition was -1.45% (inactive) in experiment [4] and -1.27% (inactive) in experiment [5].

For `Cn1c(=O)c2c(nc(SCC(=O)NCc3ccc4c(c3)OCO4)n2Cc2ccccc2)n(C)c1=O`, the viability was 93.4% (inactive) in experiment [1], 92.6% (inactive) in experiment [2], 99.7% in experiment [3] (setting [6]) and 92.6% in experiment [3] (setting [7]). Further, the differential viability (reversal) in experiment [3] (H69AR cells + 2 uM doxorubicin) was -7.06% (inactive). Further, the inhibition in experiment [4] was 0.26% (inactive); in experiment [5] it was -4.13% (inactive).

`O=C(Sc1nnnn1C1CCCCC1)c1cccs1`: the viability in experiment [1] is 102% (inactive); in experiment [2], 98.7% (inactive); in experiment [3] (setting [6]), 92.5%; in experiment [3] (setting [7]) it was 98.7%. Moreover, the differential viability (reversal) in experiment [3] (H69AR cells + 2 uM doxorubicin) is 6.21% (inactive). Also, the inhibition in experiment [4] was -6.53% (inactive); in experiment [5], 3.81% (inactive).

Turning to `CCOC(=O)c1nn(-c2sc(C(=O)OC)c(C)c2C(=O)OC)cc1O`, the viability in experiment [1] is 105% (inactive); in experiment [2], 85.1% (inactive); in experiment [3] (setting [6]) it was 81.7%; in experiment [3] (setting [7]), 85.1%. In addition, the differential viability (reversal) in experiment [3] (H69AR cells + 2 uM doxorubicin) was 3.34% (inactive). Besides, the inhibition in experiment [4] is -1.82% (inactive); in experiment [5], 3.33% (inactive).

On to `Cc1ccc(SCCC(=O)N(C)C)cc1`, for which the viability in experiment [1] was 105% (inactive); in experiment [2], 103% (inactive); in experiment [3] (setting [6]) it was 84.6%; in experiment [3] (setting [7]), 103%. For the same molecule, in experiment [3] (H69AR cells + 2 uM doxorubicin), the differential viability (reversal) was 18.3% (inactive). Moreover, the inhibition was -2.89% (inactive) in experiment [4] and 0% (inactive) in experiment [5].

As for `CCOC(=O)c1c(NC(=O)c2ccoc2C)sc2c1CCC2`, the viability in experiment [1] was 93.3% (inactive); in experiment [2] it was 78.9% (inactive); in experiment [3] (setting [6]), 88.6%; in experiment [3] (setting [7]), 78.9%. Besides, in experiment [3] (H69AR cells + 2 uM doxorubicin), the differential viability (reversal) is -9.7% (inactive). In addition, the values for the inhibition in experiment [4] and in experiment [5] were -3.82% (inactive) and 0.95% (inactive), respectively.

Take `O=C(Oc1ccccc1)c1cccc(COC(=O)c2cnccn2)c1`: the viability in experiment [1] was 84.9% (inactive); in experiment [2], 103% (inactive); in experiment [3] (setting [6]), 88.4%; in experiment [3] (setting [7]), 103%. Further, in experiment [3] (H69AR cells + 2 uM doxorubicin), the differential viability (reversal) was 14.2% (inactive). For the same molecule, the inhibition in experiment [4] was -6.13% (inactive); in experiment [5], 4.13% (inactive).

With `c1ccc(CNC2=NCCC2)nc1`, the viability is 102% (inactive) in experiment [1], 101% (inactive) in experiment [2], 96.8% in experiment [3] (setting [6]) and 101% in experiment [3] (setting [7]). Moreover, in experiment [3] (H69AR cells + 2 uM doxorubicin), the differential viability (reversal) was 3.93% (inactive). In addition, the inhibition was -0.91% (inactive) in experiment [4] and -7.46% (inactive) in experiment [5].

On to `CN(Cc1cnn(C)c1)C(=O)c1cc2ccccc2oc1=O`, for which the viability is 114% (inactive) in experiment [1], 103% (inactive) in experiment [2], 89.9% in experiment [3] (setting [6]) and 103% in experiment [3] (setting [7]). For the same molecule, the differential viability (reversal) in experiment [3] (H69AR cells + 2 uM doxorubicin) is 13.3% (inactive). In addition, the inhibition was -5.66% (inactive) in experiment [4] and 2.06% (inactive) in experiment [5].

In the case of `CC(C)(C)OC(=O)N1CCN(c2ccc(NC(=O)c3cc4ccccc4oc3=O)cc2)CC1`, the viability in experiment [1] is 103% (inactive); in experiment [2], 93% (inactive); in experiment [3] (setting [6]), 84.8%; in experiment [3] (setting [7]) it was 93%. Moreover, the differential viability (reversal) in experiment [3] (H69AR cells + 2 uM doxorubicin) is 8.14% (inactive). Also, the inhibition in experiment [4] was -5.45% (inactive); in experiment [5] it was 1.59% (inactive).

As to `Cc1noc(C)c1COc1cccc(C(=O)Oc2ccc3c(c2)OCO3)c1`, the viability is 88.8% (inactive) in experiment [1], 79.5% (inactive) in experiment [2], 84.5% in experiment [3] (setting [6]) and 79.5% in experiment [3] (setting [7]). Moreover, the differential viability (reversal) in experiment [3] (H69AR cells + 2 uM doxorubicin) was -5.05% (inactive). Further, the inhibition in experiment [4] was -4.81% (inactive); in experiment [5], 1.75% (inactive).

Consider `COc1cccc(OC)c1C(=O)Nc1ccccc1N1CCCC1`, for which the viability in experiment [1] is 91.1% (inactive); in experiment [2], 91.6% (inactive); in experiment [3] (setting [6]), 84.9%; in experiment [3] (setting [7]) it was 91.6%. Moreover, the differential viability (reversal) in experiment [3] (H69AR cells + 2 uM doxorubicin) is 6.71% (inactive). Also, the figures for the inhibition in experiment [4] and in experiment [5] were -1.71% (inactive) and -2.86% (inactive), respectively.
